15 compounds from PMC9851031 (ACS Omega, 2023) can be followed below.

What all share (assay type): in vivo
In one series the test system is Swiss albino mice. Kind of series: Acute toxicity. Conditions: for number of animals dead/tot number of animals tested: i.p., observed 24 h. An outline of the steps: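 Albino mice, five per cage, on a 12 h light/dark cycle, fasted overnight. Acute toxic-class testing followed OECD 423. Deaths and signs of toxicity were recorded after dosing to estimate the median lethal dose.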

Series [1] concerns MES-induced seizure in albino mice. Kind of series: Maximum electroshock. Conditions: i.p. in mice, 4.0 h; doses 30, 100, 300 mg/kg. An outline of the steps: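 Albino mice, fasted overnight, received test compound i.p. in PEG-200 at 30, 100 and 300 mg/kg. Electroshock was 60-cycle alternating current, 50 mA for 0.25 s, delivered via ear-clip electrodes, with testing at 0.5 and 4 h after dosing. Protection meant abolition of hind limb tonic extension. The minimum dose protecting more than half of animals (n = 5) was recorded.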

The subject of a further series is albino mice. Kind of series: Rotarod neurotoxicity test. As to conditions: doses 30, 100, 300 mg/kg; for neurotoxicity minimum dose: i.p. in mice. An outline of the steps: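 Albino mice of either sex, housed five per cage on a 12 h light/dark cycle and fasted overnight, were first trained to balance on a 3.2 cm diameter rod turning at 6 rpm. Trained mice then received test compound i.p. in PEG-200 at 30, 100 or 300 mg/kg. Neurotoxicity was scored as failure to stay on the rod for at least 1 min in each of three successive trials.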
In general terms: Falling from the rotarod earlier than controls is read as motor impairment.

The next series relates to mice. The series is described as follows: Antidepressant activity: locomotor activity by actophotometer. Conditions: for depressant effect (in words): actophotometer, 100 mg/kg; for % reduction in locomotor activity / locomotor activity score, after treatment means ± SEM: n = 5, 5 min. A digest of the protocol: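 Actophotometer test in mice. Test compound at 100 mg/kg or diazepam standard was given intraperitoneally. Locomotor activity scores were taken at baseline and after treatment over a 5 min span, n = 5. Percent reduction in locomotor activity was calculated against control. Data are mean ± SEM, analysed by one-way ANOVA with Dunnett's test.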

Setting [2] is: 100 mg/kg, after a few minutes of administration.

Each structure is given as a SMILES string.

In the case of `COc1ccc(-c2nc3ccccc3s2)cc1OCc1nnc(-c2c(C)cccc2C)o1` [6k, 2-{3-[5-(2,6-Dimethylphenyl)-[1,3,4]oxadiazol-2-ylmethoxy]-4-methoxy-phenyl}-benzothiazole], in the series on Swiss albino mice (300 mg/kg body weight, 24 h), the acute toxicity observation entry is “mortality with involuntary movements”. Moreover, the “number of animals dead/tot number of animals tested” value is recorded as 0/3 in the series on Swiss albino mice (dosage 5 mg/kg), 0/3 with Swiss albino mice (dosage 30 mg/kg), 0/3 in the series on Swiss albino mice (dosage 100 mg/kg) and 1/3 in the series on Swiss albino mice (dosage 300 mg/kg).

On to `COc1ccc(-c2nc3ccccc3s2)cc1OCc1nnc(-c2ccc(Cl)cc2)o1` [6g, 2-{3-[5-(4-Chloro-phenyl)-[1,3,4]oxadiazol-2-ylmethoxy]-4-methoxy-phenyl}-benzothiazole], for which the acute toxicity observation entry in the series with Swiss albino mice (300 mg/kg body weight, 24 h) is “mortality with involuntary movements”. Further, the “number of animals dead/tot number of animals tested” value is 0/3 in the series with Swiss albino mice (dosage 5 mg/kg), 0/3 in the series on Swiss albino mice (dosage 30 mg/kg), 0/3 in the series with Swiss albino mice (dosage 100 mg/kg) and 1/3 in the series on Swiss albino mice (dosage 300 mg/kg).

Turning to `COc1ccc(-c2nnc(COc3cc(-c4nc5ccccc5s4)ccc3OC)o2)cc1` [6b, 2-{4-Methoxy-3-[5-(4-methoxy-phenyl)-[1,3,4]oxadiazol-2-ylmethoxy]-phenyl}-benzothiazole], the “number of animals dead/tot number of animals tested” value in the series on Swiss albino mice (dosage 5 mg/kg), with Swiss albino mice (dosage 30 mg/kg), with Swiss albino mice (dosage 100 mg/kg) and in the series on Swiss albino mice (dosage 300 mg/kg) was 0/3 throughout. Further, the “HLTE (MES) minimum dose for antiepileptic potential” value (“HLTE (MES) minimum dose” for short) in series [1] was “failed to exhibit activity”.

Regarding `COc1ccc(-c2nc3ccccc3s2)cc1OCc1nnc(-c2ccc(N(C)C)cc2)o1` [6m, {4-[5-(5-Benzothiazol-2-yl-2-methoxy-phenoxymethyl)-[1,3,4]oxadiazol-2-yl]-phenyl}-dimethylamine], the “number of animals dead/tot number of animals tested” value in the series on Swiss albino mice (dosage 5 mg/kg), in the series on Swiss albino mice (dosage 30 mg/kg), with Swiss albino mice (dosage 100 mg/kg) and with Swiss albino mice (dosage 300 mg/kg) was 0/3 throughout. The “HLTE (MES) minimum dose” value in series [1] is given as “failed to exhibit activity”.

With `COc1ccc(-c2nc3ccccc3s2)cc1OCc1nnc(Cc2ccccc2)o1` [6e, 2-[3-(5-Benzyl-[1,3,4]oxadiazol-2-ylmethoxy)-4-methoxy-phenyl]-benzothiazole], the acute toxicity observation entry is “slight spasmodic behavior” with Swiss albino mice (setting [2]) and “mortality with involuntary movements” with Swiss albino mice (300 mg/kg body weight, 24 h). Besides, the “number of animals dead/tot number of animals tested” value is 0/3 with Swiss albino mice (dosage 5 mg/kg), 0/3 in the series on Swiss albino mice (dosage 30 mg/kg), 1/3 in the series with Swiss albino mice (dosage 100 mg/kg) and 1/3 in the series on Swiss albino mice (dosage 300 mg/kg).

In the case of `COc1ccc(-c2nc3ccccc3s2)cc1OCc1nnc(-c2ccccc2)o1` [6d, 2-[4-Methoxy-3-(5-phenyl-[1,3,4]oxadiazol-2-ylmethoxy)-phenyl]-benzothiazole], the acute toxicity observation result with Swiss albino mice (300 mg/kg body weight, 24 h) is listed as “mortality with involuntary movements”. Further, the “number of animals dead/tot number of animals tested” value was 0/3 in the series on Swiss albino mice (dosage 5 mg/kg), 0/3 in the series on Swiss albino mice (dosage 30 mg/kg), 0/3 with Swiss albino mice (dosage 100 mg/kg) and 2/3 in the series with Swiss albino mice (dosage 300 mg/kg).

`COc1ccc(-c2nc3ccccc3s2)cc1OCc1nnc(-c2ccc([N+](=O)[O-])cc2)o1` [6h, 2-{4-Methoxy-3-[5-(4-nitro-phenyl)-[1,3,4]oxadiazol-2-ylmethoxy]-phenyl}-benzothiazole]: the “number of animals dead/tot number of animals tested” value in the series with Swiss albino mice (dosage 5 mg/kg), in the series with Swiss albino mice (dosage 30 mg/kg), in the series on Swiss albino mice (dosage 100 mg/kg) and in the series with Swiss albino mice (dosage 300 mg/kg) was 0/3 throughout. The “neurotoxicity (in words)” value in the series with albino mice is given as “no neurotoxicity”. Besides, in the series on mice, the “depressant effect (in words)” value is recorded as “not depressants”. In the series with mice (dose 100 mg/kg), the “% reduction in locomotor activity” value is 0.37%. Besides, in the series on mice (dose 100 mg/kg), the “locomotor activity score, after treatment means ± SEM” value was 373.4 ± 3.85^ns.

In the case of `O=C1NC(=O)C(c2ccccc2)(c2ccccc2)N1` [phenytoin, reference compound], the “number of animals dead/tot number of animals tested” value in the series on Swiss albino mice (dosage 5 mg/kg), in the series with Swiss albino mice (dosage 30 mg/kg), in the series on Swiss albino mice (dosage 100 mg/kg) and in the series with Swiss albino mice (dosage 300 mg/kg) was 0/3 throughout. Further, the neurotoxicity minimum dose in the series on albino mice (0.5 h) and in the series on albino mice (4.0 h) was 100 mg/kg in each case.

Turning to `COc1ccc(-c2nc3ccccc3s2)cc1OCc1nnc(-c2cc([N+](=O)[O-])cc([N+](=O)[O-])c2O)o1` [6j, 2-[5-(5-Benzothiazol-2-yl-2-methoxy-phenoxymethyl)-[1,3,4]oxadiazol-2-yl]-4,6-dinitro-phenol], the “number of animals dead/tot number of animals tested” value in the series on Swiss albino mice (dosage 5 mg/kg), in the series on Swiss albino mice (dosage 30 mg/kg), in the series with Swiss albino mice (dosage 100 mg/kg) and with Swiss albino mice (dosage 300 mg/kg) was 0/3 in each case. Further, in the series on albino mice, the “neurotoxicity (in words)” value is listed as “no neurotoxicity”. Besides, the “depressant effect (in words)” value in the series with mice is on record as “not depressants”. The “% reduction in locomotor activity” value with mice (dose 100 mg/kg) worked out at 0.48%. Besides, in the series with mice (dose 100 mg/kg), the “locomotor activity score, after treatment means ± SEM” value was 368.8 ± 2.63^ns.

In the case of `COc1ccc(-c2nc3ccccc3s2)cc1OCc1nnc(-c2ccc(N)cc2)o1` [6a, 4-[5-(5-Benzothiazol-2-yl-2-methoxy-phenoxymethyl)-[1,3,4]oxadiazol-2-yl]-phenylamine], the “number of animals dead/tot number of animals tested” value in the series on Swiss albino mice (dosage 5 mg/kg), in the series with Swiss albino mice (dosage 30 mg/kg), with Swiss albino mice (dosage 100 mg/kg) and in the series on Swiss albino mice (dosage 300 mg/kg) was 0/3 throughout.

On to `COc1ccc(-c2nc3ccccc3s2)cc1OCc1nnc(C(c2ccccc2)c2ccccc2)o1` [6i, 2-[3-(5-Benzhydryl-[1,3,4]oxadiazol-2-ylmethoxy)-4-methoxy-phenyl]-benzothiazole], for which the acute toxicity observation result with Swiss albino mice (300 mg/kg body weight, 24 h) is given as “mortality with involuntary movements”. Moreover, the “number of animals dead/tot number of animals tested” value is reported as 0/3 with Swiss albino mice (dosage 5 mg/kg), 0/3 in the series with Swiss albino mice (dosage 30 mg/kg), 0/3 in the series on Swiss albino mice (dosage 100 mg/kg) and 1/3 in the series on Swiss albino mice (dosage 300 mg/kg).

For `COc1ccc(-c2nc3ccccc3s2)cc1OCc1nnc(-c2c(OC)cccc2OC)o1` [6n, 2-{3-[5-(2,6-Dimethoxyphenyl)-[1,3,4]oxadiazol-2-ylmethoxy]-4-methoxy-phenyl}benzothiazole], the “number of animals dead/tot number of animals tested” value in the series on Swiss albino mice (dosage 5 mg/kg), in the series with Swiss albino mice (dosage 30 mg/kg), with Swiss albino mice (dosage 100 mg/kg) and in the series with Swiss albino mice (dosage 300 mg/kg) was 0/3 each time.

For the compound `COc1ccc(-c2nc3ccccc3s2)cc1OCc1nnc(-c2ccc(Br)cc2)o1` [6c, 2-{3-[5-(4-Bromo-phenyl)-[1,3,4]oxadiazol-2-ylmethoxy]-4-methoxy-phenyl}-benzothiazole], the acute toxicity observation result in the series with Swiss albino mice (setting [2]) is reported as “slight spasmodic behavior”; with Swiss albino mice (300 mg/kg body weight, 24 h) it was “mortality with involuntary movements”. For the same compound, the “number of animals dead/tot number of animals tested” value is listed as 0/3 in the series with Swiss albino mice (dosage 5 mg/kg), 0/3 with Swiss albino mice (dosage 30 mg/kg), 1/3 with Swiss albino mice (dosage 100 mg/kg) and 2/3 in the series with Swiss albino mice (dosage 300 mg/kg). The “HLTE (MES) minimum dose” value in series [1] was “failed to exhibit activity”. Also, the neurotoxicity minimum dose in the series with albino mice (0.5 h) and with albino mice (4.0 h) was 300 mg/kg throughout.

Regarding `CN1C(=O)CN=C(c2ccccc2)c2cc(Cl)ccc21` [diazepam, reference compound], in the series with mice (4 mg/kg (intraperitoneally)), the “% reduction in locomotor activity” value came out at 80.4% and the “locomotor activity score, after treatment means ± SEM” value is on record as 74.6 ± 2.65.

`COc1ccc(-c2nc3ccccc3s2)cc1OCc1nnc(-c2ccc(O)cc2)o1` [6l, 4-[5-(5-Benzothiazol-2-yl-2-methoxy-phenoxymethyl)-[1,3,4]oxadiazol-2-yl]-phenol]: the “number of animals dead/tot number of animals tested” value with Swiss albino mice (dosage 5 mg/kg), in the series on Swiss albino mice (dosage 30 mg/kg), with Swiss albino mice (dosage 100 mg/kg) and in the series with Swiss albino mice (dosage 300 mg/kg) was 0/3 in each case. In addition, the “neurotoxicity (in words)” value in the series with albino mice is reported as “no neurotoxicity”. The “depressant effect (in words)” value in the series on mice is recorded as “not depressants”. For the same compound, in the series on mice (dose 100 mg/kg), the “% reduction in locomotor activity” value worked out at 0.73%. Further, the “locomotor activity score, after treatment means ± SEM” value in the series with mice (dose 100 mg/kg) is 375.8 ± 3.65^ns.
